Data: ChEMBL document CHEMBL3352345, “Design, synthesis and biological evaluation of novel thieno[3,2-d]pyrimidine derivatives containing diaryl urea moiety as potent antitumor agents” (Eur J Med Chem, 2014)

Columns and labels:
[1] = Cytotoxicity against human H460 cells after 72 hrs by MTT assay; assay type: functional, cell-based; conditions: NCI-H460, 72 h
Summary of the method: (§1)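 Cells suspended in MEM medium, plated and incubated 24 h at 37 °C in 5% CO₂, then exposed to compounds at indicated final concentrations for 72 h. IC₅₀ from averages of three determinations, relative to DMSO vehicle control.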

HT-29 [2] = test: Cytotoxicity against human HT-29 cells after 72 hrs by MTT assay; assay type: functional, cell-based; conditions: HT-29, 72 h; summary of the method: as §1
[3] = Cytotoxicity against human MKN45 cells after 72 hrs by MTT assay; assay type: functional, cell-based; conditions: MKN-45, 72 h; summary of the method: as §1
MDA-MB-231 = test: Cytotoxicity against human MDA-MB-231 cells after 72 hrs by MTT assay; assay type: functional, cell-based; conditions: MDA-MB-231, 72 h; summary of the method: as §1
[4] = target: Phosphatidylinositol 4,5-bisphosphate 3-kinase catalytic subunit alpha isoform (Homo sapiens, UniProt P42336); test: Inhibition of PI3Kalpha (unknown origin) using poly (Glu, Tyr) 4:1 substrate incubated for 30 mins by HTRF assay
Phosphatidylinositol 4,5-bisphosphate 3-kinase catalytic subunit alpha isoform, sequence (P42336 whole entry, canonical isoform): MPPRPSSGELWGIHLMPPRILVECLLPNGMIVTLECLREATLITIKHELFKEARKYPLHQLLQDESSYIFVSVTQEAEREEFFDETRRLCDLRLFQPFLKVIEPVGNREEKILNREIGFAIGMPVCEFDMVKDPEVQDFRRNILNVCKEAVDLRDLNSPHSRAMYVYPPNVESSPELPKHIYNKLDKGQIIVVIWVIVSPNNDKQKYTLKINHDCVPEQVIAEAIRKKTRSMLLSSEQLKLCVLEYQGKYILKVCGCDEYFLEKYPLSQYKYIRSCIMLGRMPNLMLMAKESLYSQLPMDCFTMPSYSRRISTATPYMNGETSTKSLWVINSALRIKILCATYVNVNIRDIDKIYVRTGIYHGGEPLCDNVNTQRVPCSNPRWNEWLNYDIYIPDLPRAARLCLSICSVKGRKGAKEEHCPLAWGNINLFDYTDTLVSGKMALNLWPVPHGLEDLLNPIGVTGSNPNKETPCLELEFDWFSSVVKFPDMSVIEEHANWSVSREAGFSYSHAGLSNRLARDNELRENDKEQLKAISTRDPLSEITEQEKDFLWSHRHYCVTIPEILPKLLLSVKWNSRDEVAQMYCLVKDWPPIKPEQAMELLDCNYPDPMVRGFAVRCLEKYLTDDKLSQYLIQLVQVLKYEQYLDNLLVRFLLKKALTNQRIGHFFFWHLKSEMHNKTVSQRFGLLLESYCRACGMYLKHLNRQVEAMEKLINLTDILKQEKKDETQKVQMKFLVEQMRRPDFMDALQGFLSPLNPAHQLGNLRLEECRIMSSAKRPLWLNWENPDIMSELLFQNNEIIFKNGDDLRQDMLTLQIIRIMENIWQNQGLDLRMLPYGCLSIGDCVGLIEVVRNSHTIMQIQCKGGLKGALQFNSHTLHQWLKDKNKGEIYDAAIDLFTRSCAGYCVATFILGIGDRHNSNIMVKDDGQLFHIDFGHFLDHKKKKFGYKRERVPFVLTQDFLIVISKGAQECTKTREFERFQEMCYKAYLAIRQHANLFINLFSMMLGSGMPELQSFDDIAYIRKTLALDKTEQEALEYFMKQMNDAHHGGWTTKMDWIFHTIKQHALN

[5] = target: Serine/threonine-protein kinase mTOR (Homo sapiens, UniProt P42345); test: Inhibition of mTOR (unknown origin) using poly (Glu, Tyr) 4:1 substrate incubated for 30 mins by HTRF assay
Summary of the method: (§2)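 Compounds in 1% DMSO, blank DMSO as negative control. Reaction started with purified tyrosine kinase, 30 min at 25 °C, stopped with Streptavidin-XL665 and Tk antibody cryptate; read at […] and 615 nm.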

[6] = target: Serine/threonine-protein kinase B-raf (Homo sapiens, UniProt P15056); test: Inhibition of B-Raf (unknown origin) using poly (Glu, Tyr) 4:1 substrate incubated for 30 mins by HTRF assay
Serine/threonine-protein kinase B-raf, sequence (P15056 whole entry): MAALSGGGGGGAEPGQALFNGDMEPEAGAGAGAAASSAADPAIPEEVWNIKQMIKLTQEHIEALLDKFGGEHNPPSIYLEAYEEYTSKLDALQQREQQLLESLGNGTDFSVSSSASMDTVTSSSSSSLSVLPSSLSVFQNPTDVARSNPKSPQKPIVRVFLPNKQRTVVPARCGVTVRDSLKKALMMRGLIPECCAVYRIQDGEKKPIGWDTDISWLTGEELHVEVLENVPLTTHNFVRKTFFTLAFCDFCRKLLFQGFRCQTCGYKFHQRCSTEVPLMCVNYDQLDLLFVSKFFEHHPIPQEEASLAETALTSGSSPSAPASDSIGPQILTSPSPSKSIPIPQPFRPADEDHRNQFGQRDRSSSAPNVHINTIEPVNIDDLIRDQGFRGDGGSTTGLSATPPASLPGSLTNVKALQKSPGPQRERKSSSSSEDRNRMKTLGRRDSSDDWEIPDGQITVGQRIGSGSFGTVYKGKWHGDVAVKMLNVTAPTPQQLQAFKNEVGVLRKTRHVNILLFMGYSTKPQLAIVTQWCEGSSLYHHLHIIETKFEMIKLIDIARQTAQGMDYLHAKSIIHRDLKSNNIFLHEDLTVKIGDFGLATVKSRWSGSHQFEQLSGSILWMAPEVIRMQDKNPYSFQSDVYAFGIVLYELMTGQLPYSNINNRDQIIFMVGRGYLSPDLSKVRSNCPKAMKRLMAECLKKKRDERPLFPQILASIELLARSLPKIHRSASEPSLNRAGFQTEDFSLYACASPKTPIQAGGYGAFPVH

[7] = target: RAF proto-oncogene serine/threonine-protein kinase (Homo sapiens, UniProt P04049); test: Inhibition of C-Raf (unknown origin) using poly (Glu, Tyr) 4:1 substrate incubated for 30 mins by HTRF assay; summary of the method: as §2
RAF proto-oncogene serine/threonine-protein kinase, sequence (P04049 whole entry): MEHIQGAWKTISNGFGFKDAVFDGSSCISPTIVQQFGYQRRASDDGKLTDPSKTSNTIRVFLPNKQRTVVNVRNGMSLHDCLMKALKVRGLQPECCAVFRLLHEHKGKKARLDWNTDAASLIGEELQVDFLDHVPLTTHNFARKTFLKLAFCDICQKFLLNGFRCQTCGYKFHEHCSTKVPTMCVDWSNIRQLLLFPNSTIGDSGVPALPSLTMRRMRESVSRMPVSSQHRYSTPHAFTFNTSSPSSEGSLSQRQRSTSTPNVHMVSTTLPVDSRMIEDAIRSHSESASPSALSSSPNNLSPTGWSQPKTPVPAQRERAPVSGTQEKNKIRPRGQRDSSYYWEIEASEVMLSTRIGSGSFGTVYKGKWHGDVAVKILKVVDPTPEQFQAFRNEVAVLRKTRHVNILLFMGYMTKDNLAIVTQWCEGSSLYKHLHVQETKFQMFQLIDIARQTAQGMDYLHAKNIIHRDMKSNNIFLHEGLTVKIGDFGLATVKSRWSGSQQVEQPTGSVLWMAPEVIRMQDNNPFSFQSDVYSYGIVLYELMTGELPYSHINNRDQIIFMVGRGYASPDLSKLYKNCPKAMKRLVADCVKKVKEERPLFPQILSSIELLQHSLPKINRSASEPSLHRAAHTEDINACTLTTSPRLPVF

[8] = target: Epidermal growth factor receptor (Homo sapiens, UniProt P00533); test: Inhibition of EGFR (unknown origin) using poly (Glu, Tyr) 4:1 substrate incubated for 30 mins by HTRF assay
[9] = target: Vascular endothelial growth factor receptor (Homo sapiens, UniProt P17948+P35916+P35968); test: Inhibition of VEGFR (unknown origin) using poly (Glu, Tyr) 4:1 substrate incubated for 30 mins by HTRF assay; assay type: protein assay
[10] = target: Platelet-derived growth factor receptor beta (Homo sapiens, UniProt P09619); test: Inhibition of PDGFRbeta (unknown origin) using poly (Glu, Tyr) 4:1 substrate incubated for 30 mins by HTRF assay; summary of the method: as §2
Platelet-derived growth factor receptor beta, sequence (P09619 whole entry): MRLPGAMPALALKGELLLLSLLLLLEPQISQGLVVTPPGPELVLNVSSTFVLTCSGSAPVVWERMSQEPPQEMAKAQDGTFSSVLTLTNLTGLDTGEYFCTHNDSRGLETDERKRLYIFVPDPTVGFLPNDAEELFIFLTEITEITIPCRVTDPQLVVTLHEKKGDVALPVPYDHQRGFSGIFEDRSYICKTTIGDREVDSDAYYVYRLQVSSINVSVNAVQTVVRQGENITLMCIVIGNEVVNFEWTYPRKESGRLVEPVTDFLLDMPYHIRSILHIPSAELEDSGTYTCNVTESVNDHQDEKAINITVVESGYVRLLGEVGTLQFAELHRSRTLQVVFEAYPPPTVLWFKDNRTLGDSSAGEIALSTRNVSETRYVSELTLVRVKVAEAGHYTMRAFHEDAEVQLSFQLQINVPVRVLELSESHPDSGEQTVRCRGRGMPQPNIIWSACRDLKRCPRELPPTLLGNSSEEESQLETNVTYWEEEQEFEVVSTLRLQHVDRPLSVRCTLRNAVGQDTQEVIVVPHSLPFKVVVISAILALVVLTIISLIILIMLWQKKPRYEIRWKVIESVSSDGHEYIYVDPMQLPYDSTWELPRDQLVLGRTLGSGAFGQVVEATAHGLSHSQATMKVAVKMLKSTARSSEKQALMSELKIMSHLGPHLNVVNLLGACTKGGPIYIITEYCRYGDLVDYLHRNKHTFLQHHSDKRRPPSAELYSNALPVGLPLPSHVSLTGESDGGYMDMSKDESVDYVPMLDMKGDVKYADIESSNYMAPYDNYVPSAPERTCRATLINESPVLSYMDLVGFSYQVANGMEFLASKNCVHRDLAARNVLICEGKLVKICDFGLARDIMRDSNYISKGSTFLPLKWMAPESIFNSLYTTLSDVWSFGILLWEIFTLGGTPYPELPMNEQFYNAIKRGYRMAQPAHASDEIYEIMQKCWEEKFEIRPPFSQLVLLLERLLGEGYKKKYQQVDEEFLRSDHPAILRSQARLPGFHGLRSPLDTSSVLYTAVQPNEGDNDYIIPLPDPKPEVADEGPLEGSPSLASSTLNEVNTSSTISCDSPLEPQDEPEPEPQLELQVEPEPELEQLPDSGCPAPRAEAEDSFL

[11] = target: T1, Receptor-type tyrosine-protein kinase FLT3 (Homo sapiens, UniProt P36888); test: Inhibition of FLT3 (unknown origin) using poly (Glu, Tyr) 4:1 substrate incubated for 30 mins by HTRF assay; summary of the method: as §2
T1 sequence (P36888 whole entry): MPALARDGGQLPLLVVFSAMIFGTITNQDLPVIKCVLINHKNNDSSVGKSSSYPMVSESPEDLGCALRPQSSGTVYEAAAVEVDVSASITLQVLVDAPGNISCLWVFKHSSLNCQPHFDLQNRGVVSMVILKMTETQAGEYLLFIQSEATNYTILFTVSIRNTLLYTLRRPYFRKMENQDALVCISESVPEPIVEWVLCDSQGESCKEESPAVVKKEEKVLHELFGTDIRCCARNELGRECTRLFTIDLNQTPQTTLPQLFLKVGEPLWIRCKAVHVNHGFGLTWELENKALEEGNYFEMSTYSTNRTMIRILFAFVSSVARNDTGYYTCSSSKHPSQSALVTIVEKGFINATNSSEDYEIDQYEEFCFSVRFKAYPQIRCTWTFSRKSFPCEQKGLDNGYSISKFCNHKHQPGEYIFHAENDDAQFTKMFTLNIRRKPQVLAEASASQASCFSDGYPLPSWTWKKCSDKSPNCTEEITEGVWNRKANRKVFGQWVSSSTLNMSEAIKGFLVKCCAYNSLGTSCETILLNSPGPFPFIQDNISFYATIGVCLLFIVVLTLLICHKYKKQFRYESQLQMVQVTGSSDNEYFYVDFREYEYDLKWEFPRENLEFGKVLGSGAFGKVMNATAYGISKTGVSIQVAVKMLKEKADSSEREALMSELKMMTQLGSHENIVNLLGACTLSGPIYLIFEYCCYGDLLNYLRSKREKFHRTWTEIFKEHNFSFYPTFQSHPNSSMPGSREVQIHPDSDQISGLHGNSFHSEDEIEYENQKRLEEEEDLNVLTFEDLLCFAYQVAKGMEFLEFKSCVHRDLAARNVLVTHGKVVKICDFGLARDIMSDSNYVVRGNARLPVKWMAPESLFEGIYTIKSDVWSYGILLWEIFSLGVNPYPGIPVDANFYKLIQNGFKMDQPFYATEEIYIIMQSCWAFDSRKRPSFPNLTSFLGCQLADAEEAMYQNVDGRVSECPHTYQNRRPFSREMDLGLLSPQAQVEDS

[12] = target: Mast/stem cell growth factor receptor Kit (Homo sapiens, UniProt P10721); test: Inhibition of KIT (unknown origin) using poly (Glu, Tyr) 4:1 substrate incubated for 30 mins by HTRF assay; summary of the method: as §2
[13] = target: Vascular endothelial growth factor receptor 2 (Homo sapiens, UniProt P35968); test: Inhibition of KDR (unknown origin) using poly (Glu, Tyr) 4:1 substrate incubated for 30 mins by HTRF assay
Vascular endothelial growth factor receptor 2, sequence (P35968 whole entry): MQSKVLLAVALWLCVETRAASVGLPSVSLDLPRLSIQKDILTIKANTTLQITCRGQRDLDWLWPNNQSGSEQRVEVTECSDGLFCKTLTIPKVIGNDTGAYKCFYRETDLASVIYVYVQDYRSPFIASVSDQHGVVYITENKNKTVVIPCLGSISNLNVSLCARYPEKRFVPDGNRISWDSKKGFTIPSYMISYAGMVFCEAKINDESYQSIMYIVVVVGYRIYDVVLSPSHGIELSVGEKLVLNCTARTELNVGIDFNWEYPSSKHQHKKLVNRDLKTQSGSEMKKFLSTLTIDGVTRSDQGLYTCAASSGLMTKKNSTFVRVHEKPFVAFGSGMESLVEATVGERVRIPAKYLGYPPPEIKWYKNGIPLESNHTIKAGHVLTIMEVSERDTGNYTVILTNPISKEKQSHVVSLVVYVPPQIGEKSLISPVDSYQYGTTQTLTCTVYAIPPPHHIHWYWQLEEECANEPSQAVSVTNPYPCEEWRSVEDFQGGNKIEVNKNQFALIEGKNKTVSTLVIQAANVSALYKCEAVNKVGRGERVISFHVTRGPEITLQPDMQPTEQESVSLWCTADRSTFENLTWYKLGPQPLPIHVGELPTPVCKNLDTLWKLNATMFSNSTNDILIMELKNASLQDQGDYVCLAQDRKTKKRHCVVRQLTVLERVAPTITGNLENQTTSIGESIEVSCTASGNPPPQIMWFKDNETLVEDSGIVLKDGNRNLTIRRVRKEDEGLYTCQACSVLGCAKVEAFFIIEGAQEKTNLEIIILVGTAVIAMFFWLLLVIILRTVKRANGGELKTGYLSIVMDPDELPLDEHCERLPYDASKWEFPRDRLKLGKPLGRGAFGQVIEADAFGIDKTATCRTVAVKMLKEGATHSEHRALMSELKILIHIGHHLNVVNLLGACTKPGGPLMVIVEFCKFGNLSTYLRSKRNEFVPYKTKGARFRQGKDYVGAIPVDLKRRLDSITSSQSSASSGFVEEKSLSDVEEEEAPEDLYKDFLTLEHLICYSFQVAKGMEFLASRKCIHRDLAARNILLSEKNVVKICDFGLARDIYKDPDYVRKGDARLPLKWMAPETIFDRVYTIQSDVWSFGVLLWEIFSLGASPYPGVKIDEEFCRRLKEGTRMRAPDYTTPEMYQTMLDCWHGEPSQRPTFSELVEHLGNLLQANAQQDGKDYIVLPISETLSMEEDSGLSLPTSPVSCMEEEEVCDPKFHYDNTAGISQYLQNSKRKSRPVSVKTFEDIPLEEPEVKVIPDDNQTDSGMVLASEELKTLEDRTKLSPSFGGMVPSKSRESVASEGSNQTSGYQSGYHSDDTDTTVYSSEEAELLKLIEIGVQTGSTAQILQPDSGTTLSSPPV

HT-29 [14] = test: Induction of apoptosis in human HT-29 cells assessed as increase in PARP cleavage pre-treated for 48 hrs by Western blot method; assay type: functional, cell-based
Summary of the method: (§3)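 HT-29 cells (about 1 × 10⁷) treated 48 h with vehicle or 1 or 5 µM compound; lysates prepared with lysis buffer plus protease inhibitor cocktail and sonicated. Equal total protein run on 10% SDS-PAGE, transferred to PVDF, probed with primary and HRP secondary antibodies. Cleaved PARP to β-actin ratio expressed relative to control.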

HT-29 [15] = test: Induction of apoptosis in human HT-29 cells assessed as increase in PARP cleavage at 1 uM pre-treated for 48 hrs by Western blot method relative to beta-actin expression; assay type: functional; summary of the method: as §3
HT-29 [16] = test: Induction of apoptosis in human HT-29 cells assessed as increase in PARP cleavage at 5 uM pre-treated for 48 hrs by Western blot method relative to beta-actin expression; assay type: functional; summary of the method: as §3

IC50 [4]: 0.13 µM | IC50 [5]: > 10 µM | IC50 [6]: > 10 µM | IC50 [7]: > 10 µM | IC50 [8]: > 10 µM | IC50 [9]: > 10 µM | IC50 [10]: 5.8 µM | IC50 [11]: 1 µM | IC50 [12]: 6.1 µM | IC50 [13]: > 10 µM
Compound: CCN(CC)CCCNc1nc(-c2ccc(NC(=O)Nc3ccc(Cl)cc3)cc2)nc2ccsc12
IC50 [1]: 0.081 µM | IC50 (HT-29 [2]): 0.058 µM | IC50 [3]: 0.18 µM | IC50 (MDA-MB-231): 0.23 µM | Activity (HT-29 [14]): Dose-dependent effect | fold change (FC) (HT-29 [15]): 2.5 | fold change (FC) (HT-29 [16]): 3.5
